What all share (conditions): stereoisomer not certain
One experiment has as its target T1, OR1G1 (Homo sapiens) (UniProt P47890).
T1 sequence (whole entry): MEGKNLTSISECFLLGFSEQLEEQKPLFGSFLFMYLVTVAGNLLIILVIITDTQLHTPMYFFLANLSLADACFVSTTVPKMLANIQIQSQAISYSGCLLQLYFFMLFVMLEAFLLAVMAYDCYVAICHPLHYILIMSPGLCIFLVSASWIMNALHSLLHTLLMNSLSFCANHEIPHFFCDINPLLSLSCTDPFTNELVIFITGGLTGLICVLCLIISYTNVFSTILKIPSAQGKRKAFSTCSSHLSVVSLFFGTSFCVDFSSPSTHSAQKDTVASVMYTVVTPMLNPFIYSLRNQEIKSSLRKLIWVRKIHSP
In short, it runs like this: (§1)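 Assay methods differ from source to source, frequently being transient luciferase assays in mammalian cell lines. For each receptor–molecule pair, the label responsive (active) applies when the original authors judged the measured signal statistically different from baseline, and non-responsive (inactive) applies otherwise.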

A further experiment relates to T2, OR1F1.
T2 sequence (whole entry): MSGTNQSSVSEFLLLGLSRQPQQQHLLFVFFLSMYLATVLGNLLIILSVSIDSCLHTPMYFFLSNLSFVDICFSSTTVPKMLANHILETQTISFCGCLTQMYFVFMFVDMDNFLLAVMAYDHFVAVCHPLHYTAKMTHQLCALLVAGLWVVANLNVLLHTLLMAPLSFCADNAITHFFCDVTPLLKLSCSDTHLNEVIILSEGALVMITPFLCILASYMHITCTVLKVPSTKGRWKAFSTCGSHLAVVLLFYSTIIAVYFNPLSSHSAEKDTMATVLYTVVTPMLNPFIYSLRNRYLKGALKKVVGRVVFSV
Summed up:
as §1

For another experiment, the target named is T3, OR1F12P (Homo sapiens) (UniProt Q8NHA8).
T3 sequence (whole entry): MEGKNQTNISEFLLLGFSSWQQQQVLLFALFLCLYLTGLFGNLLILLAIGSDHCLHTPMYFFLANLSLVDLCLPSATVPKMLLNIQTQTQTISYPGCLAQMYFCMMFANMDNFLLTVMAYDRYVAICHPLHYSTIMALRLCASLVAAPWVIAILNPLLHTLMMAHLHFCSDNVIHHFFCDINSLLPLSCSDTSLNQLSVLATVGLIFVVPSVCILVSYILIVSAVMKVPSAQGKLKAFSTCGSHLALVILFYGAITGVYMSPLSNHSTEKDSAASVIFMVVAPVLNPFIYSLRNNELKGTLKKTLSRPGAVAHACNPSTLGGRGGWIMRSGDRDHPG
In short, it runs like this:
as §1

In a further experiment the target is T4, OR1I1 (Homo sapiens) (UniProt O60431).
T4 sequence (whole entry): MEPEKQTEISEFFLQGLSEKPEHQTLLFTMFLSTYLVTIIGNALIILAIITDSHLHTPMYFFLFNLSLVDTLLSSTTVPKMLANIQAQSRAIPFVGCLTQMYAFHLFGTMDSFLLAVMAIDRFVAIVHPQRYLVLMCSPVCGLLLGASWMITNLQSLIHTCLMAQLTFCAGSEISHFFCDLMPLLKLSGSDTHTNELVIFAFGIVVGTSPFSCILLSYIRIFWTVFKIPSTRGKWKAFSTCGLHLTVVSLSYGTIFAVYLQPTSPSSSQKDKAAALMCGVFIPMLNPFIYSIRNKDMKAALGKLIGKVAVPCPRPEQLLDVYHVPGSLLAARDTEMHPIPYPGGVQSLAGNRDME
Summed up: as §1

A further experiment has as its target T5, OR1J1 (Homo sapiens) (UniProt Q8NGS3).
T5 sequence (whole entry): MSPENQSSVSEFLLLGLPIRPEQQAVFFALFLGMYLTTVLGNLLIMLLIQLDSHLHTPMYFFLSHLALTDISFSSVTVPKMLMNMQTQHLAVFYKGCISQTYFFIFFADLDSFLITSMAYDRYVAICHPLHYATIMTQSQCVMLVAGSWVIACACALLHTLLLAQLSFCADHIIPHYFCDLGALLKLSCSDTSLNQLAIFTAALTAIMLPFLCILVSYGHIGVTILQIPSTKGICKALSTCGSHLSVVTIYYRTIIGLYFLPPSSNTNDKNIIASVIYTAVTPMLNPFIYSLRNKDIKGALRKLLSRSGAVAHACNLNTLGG
In short, it runs like this: as §1

For the next experiment, the target named is T6, OR1J2 (Homo sapiens) (UniProt Q8NGS2).
T6 sequence (whole entry): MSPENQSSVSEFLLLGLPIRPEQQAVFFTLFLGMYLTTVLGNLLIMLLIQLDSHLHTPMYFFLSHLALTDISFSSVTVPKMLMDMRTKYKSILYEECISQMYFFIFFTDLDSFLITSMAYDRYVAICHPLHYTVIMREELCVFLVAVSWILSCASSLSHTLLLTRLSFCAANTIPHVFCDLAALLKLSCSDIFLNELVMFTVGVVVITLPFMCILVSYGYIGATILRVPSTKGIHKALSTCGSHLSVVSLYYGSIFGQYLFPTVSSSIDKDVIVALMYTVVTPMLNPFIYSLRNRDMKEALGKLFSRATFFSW
In short, it runs like this: as §1

A further experiment has as its target T7, OR1J4 (Homo sapiens) (UniProt Q8NGS1).
T7 sequence (whole entry): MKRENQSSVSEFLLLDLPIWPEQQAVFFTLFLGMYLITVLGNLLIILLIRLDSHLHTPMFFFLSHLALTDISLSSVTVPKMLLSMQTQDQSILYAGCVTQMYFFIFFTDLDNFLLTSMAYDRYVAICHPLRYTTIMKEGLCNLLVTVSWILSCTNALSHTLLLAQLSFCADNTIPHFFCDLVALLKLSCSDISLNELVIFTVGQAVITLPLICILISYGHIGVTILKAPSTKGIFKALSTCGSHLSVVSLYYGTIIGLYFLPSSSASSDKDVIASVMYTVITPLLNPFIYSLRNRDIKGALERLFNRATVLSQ
Summed up: as §1

Another experiment concerns the target T8, OR1K1 (Homo sapiens) (UniProt Q8NGR3).
T8 sequence (whole entry): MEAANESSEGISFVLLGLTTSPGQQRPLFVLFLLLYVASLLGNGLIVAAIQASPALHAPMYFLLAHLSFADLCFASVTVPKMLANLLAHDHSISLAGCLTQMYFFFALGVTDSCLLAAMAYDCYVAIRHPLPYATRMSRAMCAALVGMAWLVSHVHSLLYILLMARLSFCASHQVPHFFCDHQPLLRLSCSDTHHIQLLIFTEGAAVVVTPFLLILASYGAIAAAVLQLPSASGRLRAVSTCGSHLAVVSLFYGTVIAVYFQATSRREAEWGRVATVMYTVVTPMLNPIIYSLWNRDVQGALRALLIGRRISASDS
In short, it runs like this: as §1

The target of a further experiment is T9, OR1L1 (Homo sapiens) (UniProt Q8NH94).
T9 sequence (whole entry): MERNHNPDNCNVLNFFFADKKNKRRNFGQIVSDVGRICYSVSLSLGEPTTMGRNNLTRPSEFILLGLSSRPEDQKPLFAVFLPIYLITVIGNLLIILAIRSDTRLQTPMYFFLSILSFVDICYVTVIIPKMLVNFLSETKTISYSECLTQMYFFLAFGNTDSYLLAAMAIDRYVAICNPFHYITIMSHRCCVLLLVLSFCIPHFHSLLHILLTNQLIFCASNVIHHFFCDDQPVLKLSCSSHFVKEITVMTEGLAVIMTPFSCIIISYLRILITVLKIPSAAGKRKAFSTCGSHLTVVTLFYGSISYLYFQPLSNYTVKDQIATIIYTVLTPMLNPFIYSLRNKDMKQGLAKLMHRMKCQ
Summed up: as §1

In the next experiment the target is T10, OR1L3 (Homo sapiens) (UniProt Q8NH93).
T10 sequence (whole entry): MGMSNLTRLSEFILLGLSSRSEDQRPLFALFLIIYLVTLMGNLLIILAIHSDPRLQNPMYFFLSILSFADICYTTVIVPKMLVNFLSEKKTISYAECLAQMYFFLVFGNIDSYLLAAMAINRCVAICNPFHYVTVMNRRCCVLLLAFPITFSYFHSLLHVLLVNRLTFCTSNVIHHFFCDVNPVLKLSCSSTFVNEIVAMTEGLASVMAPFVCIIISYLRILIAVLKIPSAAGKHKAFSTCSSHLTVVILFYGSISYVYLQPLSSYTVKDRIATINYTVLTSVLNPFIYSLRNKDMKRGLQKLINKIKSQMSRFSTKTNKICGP
Summed up:
as §1

For a further experiment, the target named is T11, OR1L4 (Homo sapiens) (UniProt Q8NGR5).
T11 sequence (whole entry): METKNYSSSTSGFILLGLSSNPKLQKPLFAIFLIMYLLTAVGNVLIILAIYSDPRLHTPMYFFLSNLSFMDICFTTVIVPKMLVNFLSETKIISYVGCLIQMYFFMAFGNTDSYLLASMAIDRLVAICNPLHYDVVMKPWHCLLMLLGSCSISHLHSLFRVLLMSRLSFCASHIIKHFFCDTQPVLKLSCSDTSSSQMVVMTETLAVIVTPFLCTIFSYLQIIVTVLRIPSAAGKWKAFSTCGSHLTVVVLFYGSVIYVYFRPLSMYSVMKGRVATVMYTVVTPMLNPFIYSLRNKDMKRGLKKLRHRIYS
In short, it runs like this:
as §1

The next experiment concerns the target T12, OR1L6 (Homo sapiens) (UniProt Q8NGR2).
T12 sequence (whole entry): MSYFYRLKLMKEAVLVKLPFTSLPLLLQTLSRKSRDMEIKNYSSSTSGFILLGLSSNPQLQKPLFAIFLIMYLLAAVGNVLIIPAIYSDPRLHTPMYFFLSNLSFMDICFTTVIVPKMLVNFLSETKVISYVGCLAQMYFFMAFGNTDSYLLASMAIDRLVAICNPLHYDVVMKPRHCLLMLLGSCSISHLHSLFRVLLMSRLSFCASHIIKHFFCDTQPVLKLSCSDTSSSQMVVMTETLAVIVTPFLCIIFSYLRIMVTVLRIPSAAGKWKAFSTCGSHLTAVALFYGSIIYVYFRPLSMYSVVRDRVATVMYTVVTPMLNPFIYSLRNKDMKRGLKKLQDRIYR
In short, it runs like this: as §1

The next experiment concerns the target T13, OR1L8 (Homo sapiens) (UniProt Q8NGR8).
T13 sequence (whole entry): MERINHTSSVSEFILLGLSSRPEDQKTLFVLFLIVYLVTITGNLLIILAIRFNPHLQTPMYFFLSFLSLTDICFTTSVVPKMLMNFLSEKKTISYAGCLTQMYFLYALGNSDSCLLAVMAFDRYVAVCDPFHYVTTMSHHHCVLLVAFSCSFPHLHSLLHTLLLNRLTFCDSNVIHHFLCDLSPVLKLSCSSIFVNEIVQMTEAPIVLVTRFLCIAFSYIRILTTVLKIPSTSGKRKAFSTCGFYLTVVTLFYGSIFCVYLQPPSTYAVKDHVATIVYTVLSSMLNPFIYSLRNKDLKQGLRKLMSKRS
Summed up:
as §1

Another experiment deals with T14, OR1M1 (Homo sapiens) (UniProt Q8NGA1).
T14 sequence (whole entry): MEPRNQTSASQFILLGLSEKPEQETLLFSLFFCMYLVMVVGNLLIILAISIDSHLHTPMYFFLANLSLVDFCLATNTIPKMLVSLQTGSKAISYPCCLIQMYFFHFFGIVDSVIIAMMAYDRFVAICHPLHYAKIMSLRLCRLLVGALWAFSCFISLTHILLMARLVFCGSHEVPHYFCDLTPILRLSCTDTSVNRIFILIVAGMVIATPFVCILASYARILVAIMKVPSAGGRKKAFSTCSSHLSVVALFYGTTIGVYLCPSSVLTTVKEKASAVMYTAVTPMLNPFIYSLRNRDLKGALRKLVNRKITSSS
In short, it runs like this:
as §1

A further experiment concerns the target T15, OR1N1 (Homo sapiens) (UniProt Q8NGS0).
T15 sequence (whole entry): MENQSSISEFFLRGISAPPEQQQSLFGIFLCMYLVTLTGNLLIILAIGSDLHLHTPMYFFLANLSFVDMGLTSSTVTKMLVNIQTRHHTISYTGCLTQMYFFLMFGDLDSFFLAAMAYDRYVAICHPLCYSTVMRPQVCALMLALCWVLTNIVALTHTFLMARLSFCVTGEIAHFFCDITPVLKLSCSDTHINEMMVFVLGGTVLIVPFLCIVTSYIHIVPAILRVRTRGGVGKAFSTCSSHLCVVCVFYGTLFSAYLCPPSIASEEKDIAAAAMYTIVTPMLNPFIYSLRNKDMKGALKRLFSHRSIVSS
In short, it runs like this:
as §1

The structures appear in SMILES notation.

As for `CCCCCCCCCCCCO`, the “odorant receptor agonist call” value in the experiment with OR1G1 (Homo sapiens) was “active”.

As to `O=CN1CCCCC1`, the “odorant receptor agonist call” value in the experiment with OR1F1 is “inactive”.

Take `CCCCCCCCCCCC(=O)O`: the “odorant receptor agonist call” value in the experiment with OR1G1 (Homo sapiens) is “inactive”.

Take `CCCCCCC(=O)OC`: the “odorant receptor agonist call” value with OR1G1 (Homo sapiens) was “inactive”.

For `CCC(S)C(C)CO` (stereo not drawn), the “odorant receptor agonist call” value in the experiment with OR1F12P (Homo sapiens), with OR1G1 (Homo sapiens), with OR1I1 (Homo sapiens), with OR1J1 (Homo sapiens), with OR1J2 (Homo sapiens) and with OR1J4 (Homo sapiens) was “inactive” each time. Also, the “odorant receptor agonist call” value in the experiment with OR1K1 (Homo sapiens), with OR1L1 (Homo sapiens), with OR1L3 (Homo sapiens), with OR1L4 (Homo sapiens), with OR1L6 (Homo sapiens) and with OR1L8 (Homo sapiens) was “inactive” throughout. The “odorant receptor agonist call” value with OR1M1 (Homo sapiens) and with OR1N1 (Homo sapiens) was “inactive” in each case.

These data come from the M2OR odorant receptor database.
